Source: PubChem (Johns Hopkins Ion Channel Center)
KCNK3 block – human KCNK3 channel inhibition, primary screen. O14649. CHO-KCNK3 thallium flux, FluxOR fluorescence; active compounds read low. B-score at 10 µM. hit rate 0.84% among 340,000;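 active = B-score under library mean minus 4 SD, starting fluorescence ratio at most library mean plus 5 SD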;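 also: more negative B-score means stronger inhibition of thallium flux through KCNK3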
KCNK9 inh – blocks the human KCNK9 two-pore domain potassium channel; Q9NPC2; HEK293 KCNK9, FluxOR thallium flux fluorescence; active compounds read low; B-score at 10 µM; hit rate 1.2% among 310,000; AID 488922;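 active = ratio B-score over 3 SD below the library mean, with starting fluorescence within 5 SD of its mean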;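 also: negative B-score means less thallium flux so channel inhibition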
Target sequence (Q9NPC2 whole entry, looked up, the tested form may be a part): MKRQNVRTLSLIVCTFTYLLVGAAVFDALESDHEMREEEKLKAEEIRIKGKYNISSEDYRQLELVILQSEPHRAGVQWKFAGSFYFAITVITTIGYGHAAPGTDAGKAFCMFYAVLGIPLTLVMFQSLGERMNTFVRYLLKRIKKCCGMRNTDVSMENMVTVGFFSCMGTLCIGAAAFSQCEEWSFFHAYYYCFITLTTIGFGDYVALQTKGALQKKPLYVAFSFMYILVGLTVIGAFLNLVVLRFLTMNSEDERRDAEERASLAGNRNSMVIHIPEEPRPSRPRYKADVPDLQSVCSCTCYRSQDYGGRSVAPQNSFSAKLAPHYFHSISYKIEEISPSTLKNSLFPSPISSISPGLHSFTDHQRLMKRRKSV
Kir21 inh – inhibitors of mouse Kir2.1 inward-rectifier potassium channel | P35561 | HEK293-Kir2.1, FluxOR thallium flux fluorescence; active compounds read low | B-score at 10 µM | hit rate 0.85% among 310,000;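 active = fluorescence ratio B-score at or below minus 3 SD of library scores, with starting-brightness B-score within 2 SD, cut at about -4.2 in these data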;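 also: channel flux triggered by added potassium and thallium sulfate stimulus; B-score of peak minus minimum fluorescence over baseline after thallium stimulus; more negative B-score means stronger Kir2.1 block with less thallium influx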
hERG protect – compounds protecting human hERG from proarrhythmic drug block. AID 1511. hit rate 0.51% among 310,000. CHO-hERG, FluxOR thallium flux, dofetilide IC70 present. activation (rescue from dofetilide block), less the hit threshold, % at 10 µM;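 active = activation above the mean of controls blocked by dofetilide plus 5 SD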;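 also: thallium influx through hERG after potassium depolarization seen as dye fluorescence rise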
KCNQ1 act – human KCNQ1 channel potentiation or activation; P51787; CHO-K1 KCNQ1, thallium flux FluxOR fluorescence; active compounds read high; B-score at 10 µM; hit rate 0.35% among 310,000; AID 2648;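 active = fluorescence ratio B-score, a plate-corrected score, at least three library SD, with initial intensity B-score within 5 SD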
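Assay system: CHO-K1 cells stably expressing KCNQ1; Medium: assay buffer with matched DMSO; Also added: K+/Tl+ depolarizing stimulus; Dosing: single dose; Timing: dye 90 min, compound 20 min, room temperature; Measured by: kinetic FluxOR thallium fluorescence, 10-s 1-Hz baseline, 110-s post-stimulus read; Read-out: peak-minus-minimum fluorescence over initial fluorescence, negative-control normalized, B-scored.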
KCNQ1 inh – blocks the human KCNQ1 potassium channel | AID 2642 | P51787 | CHO-K1 KCNQ1, FluxOR thallium flux fluorescence; active compounds read high | hit rate 1.3% among 310,000 | B-score at 10 µM;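 active = compounds whose thallium flux B-score, printed positive for inhibition, exceeds three library SD while starting fluorescence stays within three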;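 also: channel opened by potassium depolarization with thallium stimulus after 20 min compound exposure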
KCNK9 block conf – human KCNK9 inhibitor confirmation; shares compounds with KCNK9 inh; HEK293 KCNK9 cells, FluxOR thallium flux fluorescence; inhibition, % at 10 µM; hit rate 43% among 4,900; AID 492992;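 active = thallium signal inhibited by more than 5 SD of the compound-free buffer control wells, on both duplicate plates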
Kir2-1 spec – tests whether KCNK9 modulators also affect mouse Kir2.1 | inhibition, % at 10 µM | Kir2.1 cells, FluxOR thallium flux fluorescence | shares compounds with KCNK9 inh | hit rate 4% among 4,900;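 active = thallium signal drop more than 5 SD beyond the mean of the no-compound control wells, seen in both duplicate plates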;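 also: signal is fluorescence rise after thallium addition divided by baseline fluorescence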
KCNK9 uninduced – non-induced cell nonspecific activity of KCNK9 modulators | inhibition, % at 10 µM | non-induced KCNK9-HEK293, FluxOR thallium flux | AID 492997 | shares compounds with KCNK9 inh | hit rate 40% among 4,900;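 active = thallium signal drop beyond 5 SD of the untreated control mean, on both duplicate plates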
KCNK3 inh conf – confirmation of human KCNK3 two-pore domain potassium channel inhibitors; CHO-KCNK3 thallium flux, FluxOR fluorescence; 0% buffer, 100% carvedilol maximal block; AID 651638; shares compounds with KCNK3 block; hit rate 99% among 2,400; ratio percent of control, % at 10 µM;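 active = ratio percent of control, averaged over triplicates, above buffer control mean plus 5 SD, cut at about 64% in these data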;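 also: ratio is the fluorescence rise from min to max over baseline after thallium stimulus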
KCNK3 noninduced – KCNK3 inhibitor counter-screen hit in non-induced cells; shares compounds with KCNK3 block; thallium flux ratio (lower = more inhibition) at 10 µM; non-induced KCNK3 parental cells, FluxOR thallium flux; active compounds read low; hit rate 40% among 2,400;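 active = thallium flux ratio, averaged over three wells, more than 5 SD below the buffer control mean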;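 also: host cells are CHO cells without KCNK3 induction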
Each line names hits and unclear results; the compound was inactive in the other large screens (follow-up assays come after a bar, where shown). Sampled rows, rich in hits. Any-hit rate of the full collection: about 3.7%.

CC(=O)c1cnn(-c2nc3c(C)cccc3s2)c1C	none | KCNK9 block conf inactive | Kir2-1 spec inactive | KCNK9 uninduced inactive
Cn1c(=O)c2c(nc(N3CCc4ccccc4C3)n2Cc2ccccc2F)n(C)c1=O	none
COc1cc2c(cc1OC)C(c1cccc([N+](=O)[O-])c1)N(C(=O)c1ccc(F)cc1)CC2 (stereo not drawn)	KCNK3 block -11, KCNK9 inh -17, KCNQ1 inh 11 | KCNK9 block conf 74% | Kir2-1 spec inactive | KCNK9 uninduced 38% | KCNK3 inh conf 96 | KCNK3 noninduced 0.15
CC(=O)Nc1sc(C)c(C)c1C(=O)OCC(=O)N(C)C1CCS(=O)(=O)C1 (stereo not drawn)	none
Cc1cc(C(=O)N/N=C/c2ccc(-c3cccc(Br)c3)o2)n[nH]1	KCNK3 block -11, KCNK9 inh -17 | KCNK9 block conf 44% | Kir2-1 spec inactive | KCNK9 uninduced inactive | KCNK3 inh conf 87 | KCNK3 noninduced inactive
COc1ccc(OC)c(-c2csc(NC(=O)Cc3ccccc3OC)n2)c1	KCNK3 block -13, KCNK9 inh -16 | KCNK9 block conf inactive | Kir2-1 spec inactive | KCNK9 uninduced 40% | KCNK3 inh conf 89 | KCNK3 noninduced inactive
COc1cc(Nc2cccc[n+]2C)cc(OC)c1OC	none
Cc1ccccc1C(=O)Oc1ccc(Cl)cc1C(=S)N1CCOCC1	KCNK3 block -9.3, KCNK9 inh -12 | KCNK9 block conf 56% | Kir2-1 spec inactive | KCNK9 uninduced 32% | KCNK3 inh conf 114 | KCNK3 noninduced 0.16
COc1ccc(C(CNC(=O)c2ccco2)N2CCOCC2)cc1 (stereo not drawn)	none (no result: KCNK9 inh, Kir21 inh, hERG protect, KCNQ1 act, KCNQ1 inh)
CCCCN(CCCC)S(=O)(=O)c1ccc(NC(=O)c2cccs2)cc1	KCNK9 inh -8.6 | KCNK9 block conf 48% | Kir2-1 spec inactive | KCNK9 uninduced 44% | KCNK3 inh conf 121 | KCNK3 noninduced 0.15
Cc1ccccc1OCC(=O)Nc1ccccc1N1CCC(C)CC1	KCNK3 block -10, KCNK9 inh -12 | KCNK9 block conf 44% | Kir2-1 spec 31% | KCNK9 uninduced 38% | KCNK3 inh conf 111 | KCNK3 noninduced inactive
CCN(CC)C(=O)Oc1cc2c(-c3cc4cccc(OC)c4o3)cc(=O)oc2cc1C	KCNK3 block -14, KCNK9 inh -21 | KCNK9 block conf 77% | Kir2-1 spec inactive | KCNK9 uninduced inactive | KCNK3 inh conf 101 | KCNK3 noninduced inactive
CCC1(CC)NC(=O)N(CC(=O)OCC(=O)c2ccccc2OC)C1=O	none
CC1=NNC(=O)/C1=C\c1cn(-c2ccccc2)nc1-c1cccs1	none | KCNK9 block conf inactive | Kir2-1 spec inactive | KCNK9 uninduced inactive
CCN(c1ccccc1)c1nc2ccsc2c(=O)s1	none | KCNK9 block conf inactive | Kir2-1 spec inactive | KCNK9 uninduced inactive
Cc1c(C(=O)c2ccc(Cl)c(Cl)c2)cnc2cc3c(cc12)OCO3	KCNK3 block -11, KCNK9 inh -9.9 | KCNK9 block conf 73% | Kir2-1 spec inactive | KCNK9 uninduced 44% | KCNK3 inh conf 100 | KCNK3 noninduced inactive
COc1ccc(CN(C)C(=O)c2oc3ccccc3c2CSC)cc1F	KCNK3 block -11, KCNK9 inh -12 | KCNK9 block conf 67% | Kir2-1 spec inactive | KCNK9 uninduced 30% | KCNK3 inh conf 104 | KCNK3 noninduced inactive
COc1ccc(S(=O)(=O)N2CCN(C/C=C/c3ccccc3)CC2)cc1F	none | KCNK9 block conf inactive | Kir2-1 spec inactive | KCNK9 uninduced inactive
